# Compound activity (PubChem BioAssay)
# Only a sample is shown.
# Apaf-1 act – activates human Apaf-1 apoptosome; AID 489031; activity change, negative = activation, % at 20 µM; hit rate 0.31% among 330,000; O14727; Apaf-1 apoptosome caspase-3 activation, DEVD-Rh110 fluorescence; hits give low values;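 active = activity change at or below -40% at 20 µM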
#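 Material: reconstituted apoptosome of Apaf-1, cytochrome c, caspase-9, procaspase-3; times: 30 min preincubation, 50 min reaction, room temperature; measured by: fluorescence, 540 nm emission, 480 nm excitation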
# Rh110 interf act – counter-screen for Apaf-1 activators: fluorescence interference; AID 504616; 980 tested, under 10 active; Rh110 fluorescence interference, quenched caspase reaction, Ex480/Em540; shares compounds with Apaf-1 act; fluorescence interference (activity change), % at 20 µM, hits read low;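 active = mean activity change at or below -40% when tested at 20 µM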
# Apaf-1 act conf – Apaf-1 (human) activation, single-dose confirmed; AID 504617; activity change, negative = activation, % at 20 µM; shares compounds with Apaf-1 act; reconstituted apoptosome caspase-3 activity, DEVD-Rh110 fluorescence; hits give low values; hit rate 5% among 980;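 active = mean activity change at or below -40%, meaning activation of 40% or more, at 20 µM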
# An asterisk follows results filed as active; . = not tested or not shown.
SMILES,Apaf-1 act,Rh110 interf act,Apaf-1 act conf
CCOC(=O)c1nn(-c2ccc(C)c(C)c2)c(=O)c2c(N)scc12,56,.,.
CCC1=NNc2cccc3c(OC)ccc1c23,52,.,.
O=C1C(=Cc2ccco2)C(=O)c2ccccc21,44,.,.
CC(=O)NC1N=C(C)N(c2ccccc2)C1=O (stereo not drawn),70,.,.
CCC(C)(C)c1ccc(OCCCC[n+]2cccc(C)c2C)c(C(C)(C)CC)c1,69,.,.
CCCCCCCCCCOC(=O)Cn1c(COc2ccccc2OC)[n+](C)c2ccccc21,71,.,.
O=C(NCCCN1CCOCC1)c1c(O)c2cc(Br)cc(Br)c2[nH]c1=O,-57*,-9,11
CC(C)c1ccc(S(=O)(=O)/N=C2/C=CC(=O)c3ccccc32)cc1,72,.,.
COC/C=C/C1=CC2=CC(=O)C(C)(OC(=O)c3cnc4ccccc4n3)C(=O)C2=CN1CC(C)C (stereo not drawn),41,.,.
Cc1ccc(NC(=O)Nc2nnc(CSCCOc3ccc(Cl)cc3)s2)cc1,-253*,3,12
O=C(Nc1ccccc1N1CCCC1)C1CCN(S(=O)(=O)c2cccc(C(F)(F)F)c2)CC1,42,.,.
CC(=O)OCCCNc1cc(Sc2nc3ccccc3s2)c2nonc2c1[N+](=O)[O-],96,.,.
O=C(NCc1ccc2c(c1)OCO2)Nc1cccc(Cl)c1,-45*,-4,10
CCCCCN(C(=O)NC(=O)Nc1nncs1)S(C)(=O)=O,-46*,-2,7
CCN(CC)c1nc(OCCNC(=O)Nc2ccccc2)nc(N(CC)CC)n1,-52*,-2,17
CCN(CC)S(=O)(=O)c1ccc(Cl)c(NC(=O)c2ccc(C#N)cc2)c1,-270*,6,16
CCc1ccccc1NC(=O)CCNS(=O)(=O)c1cc(Br)cnc1N,49,.,.
COc1ccc(-c2nc(-c3ccccc3)nc(N3CCN(C)CC3)c2C#N)cc1,41,.,.
O=S(=O)(NCC(Nc1ccccc1)c1ccccc1)c1ccc(Cl)cc1 (stereo not drawn),-245*,8,18
Cc1ccc(Nc2nc(N)c([N+](=O)[O-])c(NCc3ccco3)n2)cc1,-443*,13,17
CN(C)c1ccc2nc3ccc(=[N+](C)C)cc-3sc2c1,64,.,.
CCN1CCN(Cc2ccc(NC(=O)c3ccc(C)c(NC(=O)c4cc(-c5ccc(Br)cc5)n[nH]4)c3)cc2C(F)(F)F)CC1,45,.,.
CCC(CO)Oc1cc(NCc2cccc(C(F)(F)F)c2)c2ncn(C(C)C)c2c1 (stereo not drawn),41,.,.
Cc1cccc(CN2C(=O)c3ccccc3Sc3ccc(C(=O)O)cc32)c1,-53*,10,13
COc1cccc(-c2cn3nc4c(nc3n2)CCCC4)c1,53,.,.
SMILES,Apaf-1 act,Rh110 interf act,Apaf-1 act conf
O=C(N/N=C/c1ccccn1)c1cccc(S(=O)(=O)N2CCCC2)c1,-587*,2,8
CN(Cc1nccs1)C(=O)CC1C(=O)NCCN1Cc1ccc(-c2ccccc2)cc1 (stereo not drawn),-330*,6,15
CCN(CC(=O)Nc1ccc2c(c1)OCCO2)S(=O)(=O)c1ccc(C)cc1,-78*,-6,11
C=C(C)Cn1c(NCCOC)nc2c1c(=O)[nH]c(=O)n2C,-40*,1,4
c1ccc(-c2nc(C3CCCCC3)no2)cc1,-154*,3,0
CCC1C(=O)N=C(SCC(=O)Nc2nc3ccccc3s2)NC1=O (stereo not drawn),70,.,.
Cc1ccc(C(=O)N2CCCN(c3nc4cc5c(cc4cc3C#N)OCO5)CC2)cc1,67,.,.
COCCN(CCOC)Cc1c(O)ccc2c3c(c(=O)oc12)CCC3,-336*,3,4
Nc1ccc(C(=O)O)cc1,-5,.,.
O=C(CCn1c2c(c3ccccc31)CCCC2)NNC(=O)c1ccc(Cl)c([N+](=O)[O-])c1,89,.,.
Cc1cc(/C=C\c2ccc3cc(N(C)C)ccc3[n+]2C)c(C)n1-c1ccccc1,43,.,.
CCN1CCc2c(sc(NC(=O)c3cc4ccccc4cc3OC)c2C(N)=O)C1,65,.,.
O=C(/C=C/c1cc[n+](CC(=O)c2ccc3cccc4c3c2CC4)cc1)c1ccc2cccc3c2c1CC3,59,.,.
S=C(Nc1ccc2[nH]ccc2c1)NC1CCCCC1,-86*,2,21
CCN(CC)CCOC(=O)c1ccc(N/C=C(/C#N)c2nc(-c3ccc(OC)c(OC)c3)cs2)cc1,55,.,.
